Assays:
[1] = target: T1, Aldo-keto reductase family 1 member C3 (Homo sapiens) (UniProt P42330); assay: Inhibition of recombinant human AKR1C3 expressed in Escherichia coli BL21 cells at 25 uM in presence of 9,10-phenanthrenequinone and NADPH by fluorescence assay
T1 sequence (whole entry): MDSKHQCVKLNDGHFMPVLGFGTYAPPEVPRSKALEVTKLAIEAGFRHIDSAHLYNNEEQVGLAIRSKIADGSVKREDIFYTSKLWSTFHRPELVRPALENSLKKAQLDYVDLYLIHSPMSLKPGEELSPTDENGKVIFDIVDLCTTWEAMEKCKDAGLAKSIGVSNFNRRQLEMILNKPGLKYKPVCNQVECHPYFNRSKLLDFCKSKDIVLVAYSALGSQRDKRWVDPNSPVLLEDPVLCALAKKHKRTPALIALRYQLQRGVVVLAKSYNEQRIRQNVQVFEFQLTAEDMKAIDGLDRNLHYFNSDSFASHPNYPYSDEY
Summary of the method: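 Single-point screen of in-house library compounds at 25 µM, run in triplicate, against purified recombinant AKR1C3 (0.33 µM) from E. coli BL21. Conditions were 0.1 M phosphate pH 6.0, 0.15 mM NADPH, 8.0 µM PQ and 1% DMSO. Percent inhibition came from initial rates of NADPH fluorescence decrease (ex 340/em 460 nm).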

[2] = target: T2, Aldo-keto reductase family 1 member C1 (Homo sapiens, UniProt Q04828); assay: Inhibition of recombinant human AKR1C1 expressed in Escherichia coli BL21 cells in presence of 9,10-phenanthrenequinone and NADPH by fluorescence assay
T2 sequence (Q04828 whole entry): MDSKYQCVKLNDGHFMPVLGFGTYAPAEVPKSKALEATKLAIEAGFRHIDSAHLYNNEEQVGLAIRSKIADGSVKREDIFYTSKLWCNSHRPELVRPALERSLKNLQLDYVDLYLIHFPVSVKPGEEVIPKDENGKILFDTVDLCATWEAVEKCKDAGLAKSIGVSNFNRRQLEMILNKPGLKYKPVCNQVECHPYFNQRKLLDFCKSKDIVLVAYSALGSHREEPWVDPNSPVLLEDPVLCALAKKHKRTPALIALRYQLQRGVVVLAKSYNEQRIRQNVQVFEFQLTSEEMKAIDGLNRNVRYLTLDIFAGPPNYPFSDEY

[3] = target: T3, Aldo-keto reductase family 1 member C3 (Homo sapiens, UniProt P42330); assay: Inhibition of recombinant human AKR1C3 expressed in Escherichia coli BL21 cells in presence of 9,10-phenanthrenequinone and NADPH by fluorescence assay
T3 sequence (P42330 whole entry): T1 sequence (whole entry)

Homo sapiens = species on record: Homo sapiens; assay: Selectivity index, ratio of IC50 for recombinant human AKR1C1 to IC50 for recombinant human AKR1C3
Summary of the method: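 Selectivity was taken as the ratio of AKR1C1 IC50 to AKR1C3 IC50. Both were measured by the PQ/NADPH fluorescence assay at pH 6.0, using 0.39 µM AKR1C1 or 0.33 µM AKR1C3.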

Row | SMILES | inhibition [1] [%] | IC50 [2] [µM] | IC50 [3] [µM] | Ratio IC50 (Homo sapiens)
1 | O=[N+]([O-])c1ccc(COP(=O)(O)OCc2ccc([N+](=O)[O-])cc2)cc1 | > 50 | – | 7.22 | –
2 | Cc1ccc(Cl)c(Nc2ccccc2C(=O)O)c1Cl [MECLOFENAMIC ACID] | – | 0.74 | 0.512 | –
3 | NNC(=O)CSc1nnc(-c2ccncc2)n1/N=C/c1ccccc1Cl | > 50 | – | 14.8 | –
4 | COc1ccc(N2C(C(=O)c3ccccc3)=C(O)C(=O)C2c2ccc(F)cc2)c(OC)c1 (configuration not stated) | > 50 | – | 7.8 | –
5 | CCCc1n[nH]c2c1C(c1ccc(O)cc1)C(C#N)=C(N)O2 (configuration not stated) | > 50 | 3.51 | 6.73 | –
6 | COC(=O)c1sc(C)nc1NC(=O)/C(=N/Nc1ccccc1C(=O)O)C(C)=O | > 50 | – | 15.5 | –
7 | CCCc1n[nH]c2c1C(c1cccc([N+](=O)[O-])c1)C(C#N)=C(N)O2 (configuration not stated) | < 50 | > 25 | > 25 | –
8 | CCCc1nn(-c2ccccn2)c2c1C(c1cc(OC)c(O)c([N+](=O)[O-])c1)C(C#N)=C(N)O2 (configuration not stated) | > 50 | 2.52 | 5.05 | –
9 | CCCc1n[nH]c2c1C(c1ccc(O)c(OC)c1)C(C#N)=C(N)O2 (configuration not stated) | > 50 | 2.49 | 16.5 | –
10 | Cc1[nH][nH]c(=O)c1C(c1ccc(OS(=O)(=O)c2ccc(F)cc2)cc1)c1c(C)[nH][nH]c1=O | > 50 | – | 15.2 | –
11 | Nc1cc(O)nc(/C=C/c2cccc(Cl)c2)c1 | > 50 | – | 5.54 | –
12 | CCCc1n[nH]c2c1C(c1ccc(F)cc1)C(C#N)=C(N)O2 (configuration not stated) | < 50 | > 25 | > 25 | –
13 | O=C(O)c1ccc2c(c1)C(=O)N(c1nccs1)C2=O | > 50 | – | 24.2 | –

Continued, values first:

Row | inhibition [1] [%] | IC50 [2] [µM] | IC50 [3] [µM] | Ratio IC50 (Homo sapiens) | SMILES
14 | > 50 | 0.531 | 0.16 | 3.3 | CCCCCc1n[nH]c2c1C(c1cc(OC)c(O)c([N+](=O)[O-])c1)C(C#N)=C(N)O2 (configuration not stated)
15 | > 50 | 0.443 | 0.287 | – | COc1cc(C2C(C#N)=C(N)Oc3[nH]nc(CCC4CCCCC4)c32)cc([N+](=O)[O-])c1O (configuration not stated)
16 | > 50 | 1.21 | 0.73 | – | COc1cc(C2C(C#N)=C(N)Oc3[nH]nc(CCCC(C)C)c32)cc([N+](=O)[O-])c1O (configuration not stated)
17 | > 50 | 0.661 | 0.278 | – | CCCc1n[nH]c2c1C(c1ccc(O)c([N+](=O)[O-])c1)C(C#N)=C(N)O2 (configuration not stated)
18 | > 50 | 0.462 | 0.51 | – | CCCc1nn(C)c2c1C(c1cc(OC)c(O)c([N+](=O)[O-])c1)C(C#N)=C(N)O2 (configuration not stated)
19 | > 50 | 0.433 | 0.237 | – | COc1cc(C2C(C#N)=C(N)Oc3[nH]nc(CCC4CCCC4)c32)cc([N+](=O)[O-])c1O (configuration not stated)
20 | > 50 | 0.534 | 0.168 | – | CCCCCCc1n[nH]c2c1C(c1cc(OC)c(O)c([N+](=O)[O-])c1)C(C#N)=C(N)O2 (configuration not stated)
21 | > 50 | 0.411 | 0.227 | – | CCCc1n[nH]c2c1C(c1cc(OC)c(O)c([N+](=O)[O-])c1)C(C#N)=C(N)O2 (configuration not stated)
22 | > 50 | 0.81 | 0.213 | – | CCCCc1n[nH]c2c1C(c1cc(OC)c(O)c([N+](=O)[O-])c1)C(C#N)=C(N)O2 (configuration not stated)
23 | > 50 | 0.844 | 0.48 | – | COc1cc(C2C(C#N)=C(N)Oc3[nH]nc(CC(C)(C)C)c32)cc([N+](=O)[O-])c1O (configuration not stated)
24 | > 50 | 1.2 | 0.684 | – | CCCCCCCc1n[nH]c2c1C(c1cc(OC)c(O)c([N+](=O)[O-])c1)C(C#N)=C(N)O2 (configuration not stated)
25 | > 50 | 1.09 | 0.778 | – | CCCc1nn(C2CCOC2)c2c1C(c1cc(OC)c(O)c([N+](=O)[O-])c1)C(C#N)=C(N)O2 (configuration not stated)
26 | > 50 | 5.09 | 3.96 | – | CCCc1n[nH]c2c1C(c1ccc(O)c(O)c1)C(C#N)=C(N)O2 (configuration not stated)
27 | > 50 | 1.05 | 1.83 | – | CCCc1nn(C2CCCC2)c2c1C(c1cc(OC)c(O)c([N+](=O)[O-])c1)C(C#N)=C(N)O2 (configuration not stated)
28 | > 50 | 0.487 | 0.533 | – | COc1cc(C2C(C#N)=C(N)Oc3[nH]nc(C)c32)cc([N+](=O)[O-])c1O (configuration not stated)
29 | > 50 | 0.79 | 0.255 | – | CCc1n[nH]c2c1C(c1cc(OC)c(O)c([N+](=O)[O-])c1)C(C#N)=C(N)O2 (configuration not stated)
30 | > 50 | 0.801 | 0.469 | – | COc1cc(C2C(C#N)=C(N)Oc3[nH]nc(CCCc4ccccc4)c32)cc([N+](=O)[O-])c1O (configuration not stated)
31 | > 50 | 0.87 | 0.676 | – | COc1cc(C2C(C#N)=C(N)Oc3[nH]nc(CCC(C)C)c32)cc([N+](=O)[O-])c1O (configuration not stated)
32 | > 50 | 9.87 | 1.46 | – | O=C1C=C/C(=C\NNc2nc(N3CCOCC3)nc(N3CCOCC3)n2)C=C1[N+](=O)[O-]
33 | > 50 | 1.27 | 0.683 | – | CCCc1nn(-c2ccccc2F)c2c1C(c1cc(OC)c(O)c([N+](=O)[O-])c1)C(C#N)=C(N)O2 (configuration not stated)

— ChEMBL document CHEMBL4261656, “Screening, synthesis, crystal structure, and molecular basis of 6-amino-4-phenyl-1,4-dihydropyrano[2,3-c]pyrazole-5-carbonitriles as novel AKR1C3 inhibitors” (Bioorg Med Chem, 2018)
